Where two headings read alike, the source gives them in different places.
Tests used:
M9-ENL1 cells = experiment: MTT cell viability assay with M9-ENL1 cells; format: cell-based
[1] = Drug loading capacity in PSMA-b-PS NPs; format: physicochemical; details: mg drug loaded/mg NPs × 100, PSMA-b-PS NPs
How it was run: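 Test compounds in chloroform (3 mg mL−1) stirred with aqueous NPs at 1:3 drug:NP weight ratio, left uncovered overnight to evaporate solvent (acetone in some runs). Insoluble drug removed by two 4000 rpm spins, and unloaded drug by 100 000 MWCO centrifugal filtration (2000 rpm, 10 min). Quantified by C18 reversed-phase HPLC at 210 nm against methanol standards. LC = mg drug loaded/mg NPs × 100.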

MV411 cells = experiment: alamarBlue cell viability; format: cell-based
[2] = Drug release from PSMA-b-PS based NPs; format: physicochemical; details: for release half-life from NPs: PSMA-b-PS NPs, PBS pH 7.4, 37 °C
How it was run: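 Loaded NPs dialysed (6–8 kDa MWCO) against phosphate-buffered saline, pH 7.4, 37 °C. Aliquots taken at 0, 1, 2, 4, 6, 8, 24, 48 and 72 h, with sink medium replaced at 2, 8, 24 and 48 h. Each aliquot mixed with an equal volume of methanol and analysed by C18 HPLC with 210 nm detection.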

[3] = Serum stability of MCL analogs; format: in vitro ADME, mouse

C=C1C(=O)O[C@H]2[C@H]1CCC(C)=C1CC[C@@](C)(O)[C@@H]12 [MCL, Micheliolide, reference compound]
CC50 (M9-ENL1 cells; M9-ENL1, 24 h, read-out: LC50 M9-ENL1): 15.4 ± 1.1 µM | loading capacity (LC) [1]: ≈ 14% | CC50 (MV411 cells; Homo sapiens, MV4-11, 24 h, read-out: LC50 MV-411): 5.6 ± 2.8 µM | release half-life from NPs [2]: 19.8 min

C=C1C(=O)O[C@H]2[C@H]1CCC(C)=C1[C@H](OC(=O)c3ccc(C(F)(F)F)cc3)C[C@@](C)(O)[C@@H]12 [MCL-13]
CC50 (M9-ENL1 cells): 1.8 ± 1 µM | CC50 (MV411 cells): 1.8 ± 0.7 µM

C=C1C(=O)O[C@H]2[C@H]1CCC(COC(=O)c1cc(C(F)(F)F)cc(C(F)(F)F)c1)=C1CC[C@@](C)(O)[C@@H]12 [MCL-19]
CC50 (M9-ENL1 cells): 4.1 ± 1.1 µM | CC50 (MV411 cells): 1.7 ± 0.9 µM | release half-life from NPs [2]: 540 min | release rate from NPs ([2]; from 0–8 h): 5.7 h⁻¹ | hydrolysis ([3]; free compound, 24 h incubation in both 50% and 100% serum): 80–90% | degradation half-life in serum ([3]; free drug, 50% serum): 18 min | intact compound ([3]; free drug, 50% serum, after 8 h of incubation): 7 ± 2%

Source: paper PMC8791645 (Advanced therapeutics, 2021)
